Source: PubChem (several laboratories)
The sample as a whole holds a higher share of hits than the screen did.
ALR H2O2 inh: inhibitors of human sulfhydryl oxidase ALR; P55789; purified ALR, DTT oxidation, H2O2 HRP-luminol luminescence; inhibition, % (test concentration not listed); actives 3.8% (n = 290,000); AID 485317;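 active = mean replicate inhibition above about 79%, with every replicate also reaching it, limit read from the data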
Target sequence (P55789 whole entry, looked up): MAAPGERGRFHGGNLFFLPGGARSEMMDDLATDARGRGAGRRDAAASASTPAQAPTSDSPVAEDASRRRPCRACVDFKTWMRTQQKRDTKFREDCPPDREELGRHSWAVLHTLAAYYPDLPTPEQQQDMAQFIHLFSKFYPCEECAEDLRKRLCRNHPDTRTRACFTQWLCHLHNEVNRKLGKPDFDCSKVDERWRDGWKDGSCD
N-glyco inh: N-linked glycosylation inhibition; D54 ERlucT glycosylation luciferase reporter, 24 h; percent of 100 nM tunicamycin response; reporter increase, % at 12.5 µM; actives 0.23% (n = 360,000); AID 588692;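 active = mean luciferase reporter signal, scaled so untreated is 0 and the glycosylation-blocking control 100, at or above a set limit in every replicate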;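 note: luciferase carries N-glycosylation sites so blocking glycosylation raises the light; 0% = median of neutral control wells and 100% = median of 100 nM tunicamycin wells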
T cell HTS: T cell immune modulators affecting CD8 T cell-vesicle binding | actives 0.068% (n = 330,000) | response (vesicle binding), % at 7 µM | 2C CD8+ T cell-vesicle binding, flow cytometry; active compounds read low;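 active = response, share of CD8 T cells binding vesicles, and their 90th percentile fluorescence all below set limits, cut at about 80% in these data, passing the limit was not always enough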;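 note: values below 100% mean blocked vesicle binding to the CD8+ T cells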
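Assay system: 2C TCR transgenic mouse naive CD8+ T cells, MACS-purified | Read-out: CD8+ gate FL2 mean fluorescence as % of same-row positive control | Signal: High-throughput flow cytometry with anti-B7-1 and anti-CD8 staining | Timing: Binding step 1.5 h, 37 °C, antibody labelling 20 min, ice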
Starred values were filed as active, the others as inactive; i = inactive; ? = inconclusive; · = no result shown.

SMILES | ALR H2O2 inh | N-glyco inh | T cell HTS
COC(=O)Cc1c(C)nc2nc(NCc3cccc([N+](=O)[O-])c3)[nH]n2c1=O | 88.9* | 0.8 | 77.2
COc1ccc(C(=O)NNC(=O)c2ccncc2)cc1[N+](=O)[O-] | -7.2 | 3.1 | 292.3
S=c1[nH]cc(-c2ccccc2)[nH]1 | 98.7* | 1.0 | i
O=C(CSc1cccc[n+]1[O-])Nc1ccc2c(c1)OCCO2 | 87.2* | -0.2 | 186.4
COc1cc(/C=N/Nc2nc3ccccc3[nH]c2=O)ccc1O | 99.1* | 1.9 | 78.4
COC(=O)C1CCN(C2CN(Cc3ccc(C)cc3)S(=O)(=O)C2)CC1 (stereo not drawn) | · | 1.8 | ·
O=S(=O)(c1ccc(Br)s1)N1CCN(c2ccc(F)cc2)CC1 | -26.8 | -2.4 | 338.6
CC(C)NC(=S)NN(c1ccccc1)c1ccccc1 | 99.4* | -0.4 | 305.3
CC(C)(C)c1cc(-c2n[nH]c(=S)n2-c2ccccc2F)n[nH]1 | 90.8* | 1.9 | 228.2
COC(=O)/C=C/C(=O)N1CCN(c2ccccc2C)CC1 | 98.3* | 0.8 | 149.9
CN1CCN(C(=O)/C=C\c2ccc(Cl)cc2)CC1 | 0.8 | 1.4 | 150.3
COc1cc2c(cc1OC)C(C(=O)Nc1ccc(F)c(Cl)c1)CC(=O)N2 (stereo not drawn) | -4.4 | -0.4 | 731.1
O=C(Nc1nnc(C2CC2)o1)c1ccc(S(=O)(=O)N2CCCCC2)cc1 | 63.6 | 0.6 | 219.2
NC(=O)[C@@H]1CCCN1Cc1c(C(=O)N2CCc3ccccc3C2)nc2ccc(Cl)cn12 | 0.8 | 3.9 | 318.1
CCn1nc(C)c(CN2CCCC(CO)(Cc3cccc(Cl)c3)C2)c1C (stereo not drawn) | 0.9 | -0.1 | 348.6
N#Cc1c(-c2ccco2)nc(SCc2ccc(F)cc2)[nH]c1=O | -12.7 | -0.5 | 406.8
COc1cc(NC(=O)COc2ccc([N+](=O)[O-])cc2)ccc1NC(=O)c1ccco1 | · | 0.0 | ·
O=C(CSc1ncnc2ccccc12)Nc1cc(S(=O)(=O)N2CCCCC2)ccc1Cl | -23.5 | -10.5 | 373.6
COc1ccc(/C=C(\CC(=O)O)c2nc3ccccc3s2)cc1O | 91.9* | -1.8 | 262.5
COC(=O)CSc1nc(C(C)C)nc2ccccc12 | -10.7 | 1.7 | 399.0
CC/S(C)=N/S(=O)(=O)c1ccc(C)cc1 (stereo not drawn) | -3.1 | 2.2 | 247.1
Cc1noc(C)c1NC(=O)N(C)C[C@H]1Oc2c(NC(=O)C3CC3)cccc2C(=O)N([C@H](C)CO)C[C@@H]1C | -8.1 | 0.9 | 221.8
Cc1ccc(N2C(=O)c3ccc(C(=O)O)cc3C2=O)cc1C | 95.5* | 0.6 | 634.7
CCOC(=O)C1=C(c2ccccc2)NC(=O)NC1c1ccc(N(C)C)cc1 (stereo not drawn) | 99.0* | 2.7 | i
Cc1cccc(/C=N/n2c(-c3ccco3)n[nH]c2=S)c1 | 97.3* | 0.5 | i
SMILES | ALR H2O2 inh | N-glyco inh | T cell HTS
Cc1cc(NC(=O)CCC(=O)N(CCC(C)C)C(C(=O)NC2CCCC2)c2ccccc2C)no1 (stereo not drawn) | -4.2 | -3.6 | 357.8
CC(=O)/C=N/Nc1ccccc1 | -6.4 | 1.3 | ·
O=C(O)c1[nH]c2ccccc2c1-c1ccccc1 | 98.0* | 1.4 | 155.1
CC(C)OCCCN1CC(=O)N2[C@@H](Cc3c([nH]c4ccccc34)C2(C)C)C1=O | 2.8 | 2.3 | 135.9
C(=N\Nc1ccccn1)/c1c[nH]c2ccccc12 | 98.9* | 0.4 | 522.0
O=c1c(Oc2ccccc2)coc2cc(O)cc(O)c12 | 0.4 | 2.0 | 203.7
O=S1(=O)CCOC[C@H](c2ccccc2)N1Cc1cccc(F)c1 | 2.7 | -2.6 | 740.9
CNc1ncnc2c1ncn2[C@H]1CN(Cc2ccc3c(c2)OCO3)C[C@@H](CO)O1 | · | -0.2 | ·
CCCCNC(=O)c1ccc(NS(=O)(=O)c2ccc3[nH]c(=O)[nH]c3c2)cc1 | -1.1 | 0.2 | 298.0
CC(C)c1nc(SCC(=O)c2ccc(F)cc2)c2ccccc2n1 | 98.6* | 1.2 | 846.7
CC(=O)Nc1cccc(N2C(=O)CCC2=O)c1 | -12.1 | 0.1 | 300.1
Oc1ccc(-c2cn3c(n2)SCC3)cc1 | 64.8 | 2.4 | 396.5
COc1ccc(S(=O)(=O)Nc2ccc3c(c2)n(C)c(=O)n3C)cc1C | · | 31.2* | 164.4
COc1ccc(C(=O)N/C(=C/c2cccs2)c2nc3ccccc3[nH]2)cc1OC | -9.8 | 4.9 | 243.4
O=C(c1ccc(Cl)c(S(=O)(=O)NCc2cccnc2)c1)N1CCCC1 | · | 2.8 | 177.5
C[C@H](NC(=O)c1ccco1)C(=O)N1CCN(c2ccc(C(F)(F)F)cn2)CC1 | -1.1 | 0.3 | 171.3
CCOC(=O)/C(C#N)=C\c1ccc(CC)s1 | -0.4 | -0.7 | 239.0
CN(CC(=O)Nc1ccccc1C(F)(F)F)C(=O)COc1ncnc2ccccc12 | 5.2 | 3.6 | 278.5
COc1ccc(C(=O)Nc2ccccc2C(=O)NC(Cc2c[nH]c3ccccc23)C(=O)O)cc1 (stereo not drawn) | 7.2 | 0.8 | 202.9
CC(C)(C)Nc1c(-c2ccc(O)cc2)nc2ccc(Cl)cn12 | -6.7 | 1.4 | 216.7
Cn1cccc1C(=O)/C(C#N)=C/c1ccc(F)cc1 | · | 0.5 | 162.5
CNc1nc(-c2ccc3c(c2)CCN3S(=O)(=O)c2ccccc2)c(C)s1 | -2.1 | -3.4 | 113.9
CC1=Nc2ccccc2N=C(N)C1c1ccccc1 (stereo not drawn) | 96.2* | -3.3 | 356.4
O=C(CSc1ccccn1)Nc1cccc2ccccc12 | -16.1 | 0.4 | 139.7
COc1cc(C2C(C#N)=C(N)N(c3cccnc3)C3=C2C(=O)CCC3)ccc1O (stereo not drawn) | ? | 1.8 | 472.5
SMILES | ALR H2O2 inh | N-glyco inh | T cell HTS
COc1ccc(OCC(O)CN2CCN(c3ccc(OC)cc3)CC2)cc1 (stereo not drawn) | 98.8* | 0.0 | 199.4
CN(C)C(=O)c1ccc(-c2cc(C(F)(F)F)n(C)n2)s1 | 2.2 | -0.3 | ·
O=C(NCc1ccncc1)C1=NN(c2ccccc2)C(=O)CC1 | 93.9* | 0.1 | 259.7
COc1ccc(/C=C/C(=O)NC(=S)NNC(=O)Cc2cccs2)cc1 | -15.3 | 2.7 | 428.5
Cn1c(C2CCCCC2)nc2cc(N)ccc21 | 88.7* | -2.3 | 371.3
Cc1ccc2c(CN3CCCCC3)cc(=O)oc2c1C | -3.3 | -2.8 | 225.2
CC(=O)c1ccc(S(=O)(=O)NCc2ccc(C(=O)NCC(c3ccccc3)N(C)C)cc2)cc1 (stereo not drawn) | -15.2 | -5.7 | 297.5
Cn1cnc(C(=O)N2CCc3ccccc3C2)c1C(=O)N1CCc2ccccc2C1 | -7.5 | 1.2 | 363.5
CCOc1ccc(CSC(=N)N)cc1 | 98.1* | 1.7 | 322.1
CCCn1nnnc1SCC(=O)NC1CCCC1 | -1.1 | -0.9 | 153.7
COc1cc2ccc(=O)oc2cc1OCC(O)C(C)(C)O (stereo not drawn) | 5.0 | 0.7 | 247.5
COc1ccc(NCc2ccc3c(c2)OCO3)cc1Cl | 96.7* | -0.6 | 292.2
Nc1ccc2c(c1)N1CCN=C1S2 | 87.8* | 1.1 | 201.2
